Data as given in ChEMBL document CHEMBL1152131, “Tetrahydro-4-quinolinamines identified as novel P2Y(1) receptor antagonists” (Bioorg Med Chem Lett, 2008).

Columns and labels:
P2Y purinoceptor 1 [1] = target: T1, P2Y purinoceptor 1 (Homo sapiens, UniProt P47900); experiment: Antagonist activity at human P2Y1 receptor in HEK293 cells assessed as intracellular calcium level by FLIPR; type: functional, cell-based
P2Y purinoceptor 1 [2] = target: T1, P2Y purinoceptor 1; experiment: Displacement of [33P]2-Mes-ADP from human recombinant P2Y1 receptor expressed in human U20S cells; type: cell-based, U2OS
Outline: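 Membranes from BacMam-transduced U2OS cells expressing human P2Y1, [33P]-2-MeS-ADP radioligand, 0.5 mg WGA-SPA beads. Buffer: 15 mM Hepes, 145 mM NaCl, 0.1 mM MgCl2, 5 mM EDTA, 5 mM KCl. Test compound at various concentrations or DMSO vehicle. Incubated 1 h at room temperature to completion, centrifuged at 2000g, then counted.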

Platelet = experiment: Inhibition of ADP-induced human platelet aggregation; type: functional, cell-based
Outline: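 Washed human platelets preincubated with compound for 5 min, then challenged with 10 µM ADP; aggregation followed by light transmittance aggregometry; IC50 reported.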

T1 sequence (P47900 whole entry): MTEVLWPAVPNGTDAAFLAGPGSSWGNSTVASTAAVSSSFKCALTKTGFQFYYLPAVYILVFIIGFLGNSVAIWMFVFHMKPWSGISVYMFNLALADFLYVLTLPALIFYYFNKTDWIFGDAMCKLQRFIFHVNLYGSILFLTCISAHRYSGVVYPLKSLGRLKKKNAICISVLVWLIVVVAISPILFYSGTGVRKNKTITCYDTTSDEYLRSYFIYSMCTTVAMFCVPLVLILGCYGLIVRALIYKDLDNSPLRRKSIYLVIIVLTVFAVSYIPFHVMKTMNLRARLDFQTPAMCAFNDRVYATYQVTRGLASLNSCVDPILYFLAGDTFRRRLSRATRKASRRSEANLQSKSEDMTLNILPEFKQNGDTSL

Row | SMILES | IC50 (P2Y purinoceptor 1 [1]) [nM] | Ki (P2Y purinoceptor 1 [2]) [nM] | other results
1 | CC[C@@H]1[C@@H](C)[C@H](Nc2ccccc2)c2ccccc2N1C(=O)c1ccc([N+](=O)[O-])cc1 | 1600 | 500 | 
2 | CC[C@@H]1[C@@H](C)[C@H](N(C)c2ccccc2)c2ccccc2N1C(=O)c1ccc(OC)cc1 | > 25000 |  | 
3 | CC[C@@H]1[C@@H](C)[C@H](Nc2ccccc2)c2ccccc2N1C(=O)c1ccc(Br)cc1 | 800 | 100 | 
4 | CC[C@@H]1[C@@H](C)[C@H](Nc2ccccc2)c2ccccc2N1C(=O)Nc1ccccc1Cl | > 25000 |  | 
5 | CC[C@@H]1[C@@H](C)[C@H](Nc2ccccc2)c2ccccc2N1C(=O)Nc1cccc(Cl)c1 | 1000 | 300 | 
6 | CC[C@@H]1[C@@H](C)[C@H](Nc2ccccc2)c2ccccc2N1C(=O)Nc1ccccc1 | 1600 | 400 | 
7 | CC[C@@H]1[C@@H](C)[C@H](Nc2ccccc2)c2ccccc2N1C(=O)Nc1cc(OC)cc(OC)c1 | 800 | 200 | 
8 | CC[C@@H]1[C@@H](C)[C@H](Nc2ccccc2)c2ccccc2N1C(=O)c1cccc(OC(F)(F)F)c1 | > 25000 |  | 
9 | CC[C@@H]1[C@@H](C)[C@H](Nc2ccccc2)c2ccccc2N1C(=O)c1ccc(Cl)cc1 | 1300 | 400 | 
10 | CC[C@@H]1[C@@H](C)[C@H](Nc2ccccc2)c2ccccc2N1C(=O)Nc1ccc(Cl)cc1 | 2000 | 300 | 
11 | CC[C@@H]1[C@@H](C)[C@H](Nc2ccccc2)c2ccccc2N1C(=O)Nc1ccc(OC)cc1 | 6000 |  | 
12 | CC[C@@H]1[C@@H](C)[C@H](Nc2ccccc2)c2ccccc2N1C(=O)Nc1cccc(Br)c1 | 1000 | 100 | 
13 | CC[C@@H]1C[C@@H](Nc2ccccc2)c2ccccc2N1C(=O)c1ccc(OC)cc1 | > 25000 |  | 
14 | COc1ccc(C(=O)N2C[C@@H](C)[C@H](Nc3ccccc3)c3ccccc32)cc1 | 10000 |  | 
15 | COc1ccc(C(=O)N2CC[C@H](Nc3ccccc3)c3ccccc32)cc1 | > 25000 |  | 
16 | CC[C@H]1[C@H](C)[C@@H](Nc2ccccc2)c2ccccc2N1C(=O)Nc1cc(Cl)cc(Cl)c1 | > 25000 |  | 
17 | CC[C@@H]1[C@@H](C)[C@H](Nc2ccccc2)c2ccccc2N1C(=O)c1ccccc1 | 25000 |  | 
18 | CC[C@@H]1C[C@H](Nc2ccccc2)c2ccccc2N1C(=O)c1ccc(OC)cc1 | 3200 | 800 | 
19 | CC[C@@H]1[C@@H](C)[C@H](Nc2ccccc2)c2ccccc2N1C(=O)c1ccc(OC)cc1 | 800 | 400 | 
20 | CC[C@@H]1[C@@H](C)[C@H](Nc2ccccc2)c2ccccc2N1C(=O)c1ccc(OC(F)(F)F)cc1 | 1000 | 100 | 
21 | CC[C@@H]1[C@@H](C)[C@H](Nc2ccccc2)c2ccccc2N1C(=O)Nc1cccc(OC)c1 | 1600 | 500 | 
22 | CC[C@@H]1[C@@H](C)[C@H](Nc2ccccc2)c2ccccc2N1C(=O)Nc1cc(Cl)cc(Cl)c1 (stereo in doubt; 6i) | 600 | 70 | 
23 | CC[C@@H]1[C@@H](C)[C@H](Nc2ccccc2)c2ccccc2N1C(=O)Nc1cc(Cl)cc(Cl)c1 (stereo in doubt; 16) |  |  | IC50 (P2Y purinoceptor 1 [1]; hek293): 600 nM; Ki (P2Y purinoceptor 1 [2]; u2os): 70 nM; IC50 (Platelet): 504 nM
